Measurements as given in ChEMBL document CHEMBL3864151, “Discovery of imidazopyridazines as potent Pim-1/2 kinase inhibitors” (Bioorg Med Chem Lett, 2016).
Calls of active or inactive are those of the source. The calls are words filed in the database; no cut-off is given here.

What was measured:
[1] = Intrinsic clearance in rat liver microsomes at 1 uM after 30 mins by LC-MS HRMS analysis; assay type: ADME; conditions: read-out: CLH
[2] = Clearance in Sprague-Dawley rat at 2 mg/kg, iv; assay type: ADME, organism-based; conditions: in vivo
Outline: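 Male Sprague Dawley rats, 3 animals per dosing route, mean values. iv dose 2 mg/kg as a solution in DMSO; po dose 5 mg/kg in 1% Tween 80, 2% HPMC, 97% water/methanesulfonic acid pH 2.2.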

[3] = biological target: Voltage-gated inwardly rectifying potassium channel KCNH2 (Homo sapiens, UniProt Q12809); assay: Inhibition of radiolabeled dofetilide binding to human ERG expressed in HEK293 cells
Voltage-gated inwardly rectifying potassium channel KCNH2, sequence (Q12809 whole entry): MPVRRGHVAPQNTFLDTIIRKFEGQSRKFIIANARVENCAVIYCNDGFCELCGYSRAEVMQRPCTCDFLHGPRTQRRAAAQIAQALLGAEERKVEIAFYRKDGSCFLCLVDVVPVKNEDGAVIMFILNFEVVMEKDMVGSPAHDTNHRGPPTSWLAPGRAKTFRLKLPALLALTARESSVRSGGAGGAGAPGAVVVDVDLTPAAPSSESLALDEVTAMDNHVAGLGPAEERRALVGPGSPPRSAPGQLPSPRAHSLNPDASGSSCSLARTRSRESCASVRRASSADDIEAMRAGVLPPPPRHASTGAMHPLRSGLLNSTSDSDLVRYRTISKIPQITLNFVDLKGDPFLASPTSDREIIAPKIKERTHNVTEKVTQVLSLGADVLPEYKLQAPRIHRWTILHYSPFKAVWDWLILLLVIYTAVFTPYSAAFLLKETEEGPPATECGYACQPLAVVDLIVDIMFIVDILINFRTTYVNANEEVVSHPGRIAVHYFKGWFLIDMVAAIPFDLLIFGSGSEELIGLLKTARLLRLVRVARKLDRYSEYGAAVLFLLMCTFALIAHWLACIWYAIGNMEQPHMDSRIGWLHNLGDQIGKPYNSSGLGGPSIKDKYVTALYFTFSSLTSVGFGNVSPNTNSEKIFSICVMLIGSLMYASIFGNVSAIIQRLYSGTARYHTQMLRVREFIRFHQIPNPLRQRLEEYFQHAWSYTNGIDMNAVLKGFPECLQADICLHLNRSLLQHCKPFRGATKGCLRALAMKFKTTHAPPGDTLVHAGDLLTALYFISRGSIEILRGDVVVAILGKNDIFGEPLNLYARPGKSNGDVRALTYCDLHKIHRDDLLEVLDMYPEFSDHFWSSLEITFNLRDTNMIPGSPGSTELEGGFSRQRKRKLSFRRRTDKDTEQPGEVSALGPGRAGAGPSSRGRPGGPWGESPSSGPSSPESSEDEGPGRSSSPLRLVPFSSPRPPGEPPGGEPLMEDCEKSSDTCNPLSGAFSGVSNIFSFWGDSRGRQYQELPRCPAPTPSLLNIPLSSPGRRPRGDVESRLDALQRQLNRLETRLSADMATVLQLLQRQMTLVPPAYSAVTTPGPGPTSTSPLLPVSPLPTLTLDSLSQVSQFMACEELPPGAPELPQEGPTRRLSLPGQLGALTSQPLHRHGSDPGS

[4] = biological target: Homeodomain-interacting protein kinase 2 (Homo sapiens) (UniProt Q9H2X6); assay: Competitive binding affinity to partial length wild type human HIPK2 expressed in mammalian expression system at 10 uM by kinomescan method relative to control
Homeodomain-interacting protein kinase 2 (Homo sapiens), sequence (Q9H2X6 whole entry, looked up): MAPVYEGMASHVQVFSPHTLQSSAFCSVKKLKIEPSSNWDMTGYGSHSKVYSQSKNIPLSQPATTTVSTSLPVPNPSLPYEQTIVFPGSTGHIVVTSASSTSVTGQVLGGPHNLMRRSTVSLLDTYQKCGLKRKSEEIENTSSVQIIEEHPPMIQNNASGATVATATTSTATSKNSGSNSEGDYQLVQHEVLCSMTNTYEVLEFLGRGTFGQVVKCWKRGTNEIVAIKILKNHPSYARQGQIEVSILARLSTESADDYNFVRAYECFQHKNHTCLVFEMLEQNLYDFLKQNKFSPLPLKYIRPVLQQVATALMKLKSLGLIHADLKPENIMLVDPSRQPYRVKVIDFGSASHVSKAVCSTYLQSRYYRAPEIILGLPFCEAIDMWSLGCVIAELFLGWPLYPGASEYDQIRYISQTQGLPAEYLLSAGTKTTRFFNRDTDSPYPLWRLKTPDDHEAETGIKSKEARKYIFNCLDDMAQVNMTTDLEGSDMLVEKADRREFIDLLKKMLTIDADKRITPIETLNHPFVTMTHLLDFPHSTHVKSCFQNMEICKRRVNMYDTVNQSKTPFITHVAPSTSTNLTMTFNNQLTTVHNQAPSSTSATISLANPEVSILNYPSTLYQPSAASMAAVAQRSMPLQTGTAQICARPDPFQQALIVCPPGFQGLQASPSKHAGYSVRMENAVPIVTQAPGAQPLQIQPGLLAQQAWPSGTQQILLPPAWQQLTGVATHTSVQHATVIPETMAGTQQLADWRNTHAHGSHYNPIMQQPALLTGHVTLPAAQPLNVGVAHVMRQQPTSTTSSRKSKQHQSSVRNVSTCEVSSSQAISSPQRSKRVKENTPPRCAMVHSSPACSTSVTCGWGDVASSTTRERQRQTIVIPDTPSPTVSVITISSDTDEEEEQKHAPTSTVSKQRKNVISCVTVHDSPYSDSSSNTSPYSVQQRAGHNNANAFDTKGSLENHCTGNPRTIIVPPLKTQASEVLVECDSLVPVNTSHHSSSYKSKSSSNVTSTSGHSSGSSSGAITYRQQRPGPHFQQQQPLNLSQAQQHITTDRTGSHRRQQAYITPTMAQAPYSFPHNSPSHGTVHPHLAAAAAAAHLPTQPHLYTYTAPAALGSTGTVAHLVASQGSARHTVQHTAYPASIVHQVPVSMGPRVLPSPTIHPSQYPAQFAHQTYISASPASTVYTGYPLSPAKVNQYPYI
Outline: (§1)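 DiscoveRX scanMAX kinase panel of protein and lipid kinases and common mutants; competitive binding of compound at 10 µM expressed as percentage of control (POC).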

[5] = biological target: Phosphatidylinositol 4-phosphate 5-kinase type-1 gamma (Homo sapiens) (UniProt O60331); assay: Competitive binding affinity to partial length wild type human PIP5K1C expressed in mammalian expression system at 10 uM by kinomescan method relative to control; outline: as §1
Phosphatidylinositol 4-phosphate 5-kinase type-1 gamma (Homo sapiens), sequence (O60331 whole entry): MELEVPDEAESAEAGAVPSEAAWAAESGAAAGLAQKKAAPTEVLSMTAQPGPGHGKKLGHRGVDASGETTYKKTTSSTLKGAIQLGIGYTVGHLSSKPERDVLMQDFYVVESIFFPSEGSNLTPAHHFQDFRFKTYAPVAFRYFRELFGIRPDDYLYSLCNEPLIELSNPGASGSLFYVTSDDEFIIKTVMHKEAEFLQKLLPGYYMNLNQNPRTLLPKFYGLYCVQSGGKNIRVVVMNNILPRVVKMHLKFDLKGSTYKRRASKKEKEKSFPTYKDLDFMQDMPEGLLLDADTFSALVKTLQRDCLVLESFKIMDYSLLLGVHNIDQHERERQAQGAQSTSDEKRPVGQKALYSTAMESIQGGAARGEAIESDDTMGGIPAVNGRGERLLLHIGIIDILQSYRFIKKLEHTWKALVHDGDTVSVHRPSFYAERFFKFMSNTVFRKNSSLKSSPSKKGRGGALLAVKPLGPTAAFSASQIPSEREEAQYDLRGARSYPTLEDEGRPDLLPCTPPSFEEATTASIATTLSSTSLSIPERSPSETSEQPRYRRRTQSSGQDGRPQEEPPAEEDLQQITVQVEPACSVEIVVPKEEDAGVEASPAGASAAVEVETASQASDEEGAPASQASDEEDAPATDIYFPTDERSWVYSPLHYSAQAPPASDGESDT

[6] = biological target: Serine/threonine-protein kinase TAO2 (Homo sapiens) (UniProt Q9UL54); assay: Competitive binding affinity to partial length wild type human TAOK2 expressed in mammalian expression system at 10 uM by kinomescan method relative to control; outline: as §1
Serine/threonine-protein kinase TAO2 (Homo sapiens), sequence (Q9UL54 whole entry): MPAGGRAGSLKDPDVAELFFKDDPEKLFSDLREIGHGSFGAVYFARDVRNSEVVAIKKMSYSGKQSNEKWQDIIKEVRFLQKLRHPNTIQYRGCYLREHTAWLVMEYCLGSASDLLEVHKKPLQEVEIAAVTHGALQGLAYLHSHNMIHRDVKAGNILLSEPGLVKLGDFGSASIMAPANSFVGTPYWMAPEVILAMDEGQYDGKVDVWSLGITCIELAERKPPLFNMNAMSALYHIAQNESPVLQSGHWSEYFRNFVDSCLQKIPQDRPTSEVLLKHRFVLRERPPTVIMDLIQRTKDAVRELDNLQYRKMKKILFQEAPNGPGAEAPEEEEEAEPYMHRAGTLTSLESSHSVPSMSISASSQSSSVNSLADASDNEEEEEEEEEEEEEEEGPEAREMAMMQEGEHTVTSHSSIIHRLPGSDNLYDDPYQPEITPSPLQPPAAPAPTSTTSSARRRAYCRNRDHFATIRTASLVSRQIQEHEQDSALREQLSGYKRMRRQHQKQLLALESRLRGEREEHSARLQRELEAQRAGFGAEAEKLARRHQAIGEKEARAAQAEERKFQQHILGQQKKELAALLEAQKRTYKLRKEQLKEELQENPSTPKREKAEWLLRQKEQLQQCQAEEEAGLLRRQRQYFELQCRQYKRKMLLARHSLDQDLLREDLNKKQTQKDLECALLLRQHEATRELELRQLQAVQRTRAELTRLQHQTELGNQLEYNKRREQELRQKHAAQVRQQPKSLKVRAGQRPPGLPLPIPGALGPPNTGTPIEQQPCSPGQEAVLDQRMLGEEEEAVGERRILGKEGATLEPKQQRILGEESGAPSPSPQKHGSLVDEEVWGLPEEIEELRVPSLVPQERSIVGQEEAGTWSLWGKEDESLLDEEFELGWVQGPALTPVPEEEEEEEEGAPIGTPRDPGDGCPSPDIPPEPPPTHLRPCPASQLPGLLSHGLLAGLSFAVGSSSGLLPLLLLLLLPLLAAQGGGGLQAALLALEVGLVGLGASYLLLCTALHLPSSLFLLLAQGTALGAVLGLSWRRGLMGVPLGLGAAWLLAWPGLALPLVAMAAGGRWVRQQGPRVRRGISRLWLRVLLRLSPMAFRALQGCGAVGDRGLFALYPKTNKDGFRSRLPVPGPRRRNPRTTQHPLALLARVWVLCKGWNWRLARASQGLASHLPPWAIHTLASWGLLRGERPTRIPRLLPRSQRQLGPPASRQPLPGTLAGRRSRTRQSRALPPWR

[7] = Antiproliferative activity against human MOLP8 cells after 72 hrs by CellTiter-Glo assay; assay type: functional, cell-based; conditions: MOLP-8, 72 h
[8] = Antiproliferative activity against human KMS12PE cells after 72 hrs by CellTiter-Glo assay; assay type: functional, cell-based; conditions: KMS-12-PE
[9] = Antiproliferative activity against human KARPAS620 cells after 72 hrs by CellTiter-Glo assay; assay type: functional, cell-based; conditions: Karpas-620, 72 h
[10] = Antiproliferative activity against human L363 cells after 72 hrs by CellTiter-Glo assay; assay type: functional, cell-based; conditions: L-363, 72 h
[11] = Antiproliferative activity against human MOLP2 cells after 72 hrs by CellTiter-Glo assay; assay type: functional, cell-based; conditions: MOLP-2, 72 h
[12] = Antiproliferative activity against human MM1S cells after 72 hrs by CellTiter-Glo assay; assay type: functional, cell-based; conditions: MM1.S
[13] = Antiproliferative activity against human MM1R cells after 72 hrs by CellTiter-Glo assay; assay type: functional, cell-based; conditions: MM.1R
[14] = Inhibition of Pim signaling in human KMS-12-BM cells assessed as upregulation of Pim2 expression at […] after 4 to 72 hrs by Western blot method; assay type: cell-based
[15] = Inhibition of Pim signaling in human KMS-12-BM cells assessed as upregulation of Pim3 expression at […] after 4 to 72 hrs by Western blot method; assay type: cell-based
[16] = Effect on total BAD levels in human KMS-12-BM cells at […] after 4 to 72 hrs by Western blot method; assay type: ADME, cell-based
KMS-12-BM = assay: Induction of apoptosis in human KMS-12-BM cells assessed as increase in cleaved caspase 3 levels at […] after 4 to 72 hrs by Western blot method; assay type: functional, cell-based

C[C@@H]1C[C@H](N)CN(c2ccncc2Nc2ncc3ccc(-c4c(F)cccc4F)nn23)C1
microsomal CLint at 1 µM [1]: > 399 µL/min/mg | CL [2]: 23.3 mL/min/kg | IC50 [3]: 1000 nM | Activity [4]: 1.8% | Activity [5]: 7% | Activity [6]: 7.8% | IC50 [7]: 58 nM | IC50 [8]: 130 nM | IC50 [9]: 162 nM | IC50 [10]: 332 nM | IC50 [11]: 332 nM | IC50 [12]: 361 nM | IC50 [13]: 457 nM | Activity [14]: Active | Activity [15]: Active | Activity [16]: Non-Toxic | Activity (KMS-12-BM): Active
